In brackets after ≈: the same amount, converted by molar mass.

The first assay concerns HL-60. As to the kind of experiment: Cytotoxicity against human HL60 cells after 72 hrs by MTT assay. It is filed as functional, cell-based. The conditions noted are these: HL-60, 72 h. Summed up:
(§1)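 HL-60 (JCRB 0085) cells in RPMI 1640 with 10% FBS, L-glutamine, penicillin G and streptomycin, seeded at 4 × 10^4 cells/mL, preincubated 24 h at 37 °C in 5% CO2. Sample added in EtOH-H2O (1:1) to final 0.1-20 µg/mL; vehicle in controls. After 72 h, MTT 4 h, centrifuged, formazan dissolved in DMSO. Mean ± SEM of three experiments in triplicate.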
What is called IC50 is the midpoint of a concentration-inhibition curve. Higher therefore signals lower potency. Compound `COc1cc([C@@H]2c3cc4c(cc3[C@@H](O[C@@H]3O[C@@H]5CO[C@@H](C)O[C@H]5[C@H](O)[C@H]3O)[C@H]3COC(=O)[C@H]23)OCO4)cc(OC)c1O` [ETOPOSIDE] showed a half-maximal inhibitory concentration (IC50) of 0.26 µg/mL (≈ 0.442 µM). Still for that read-out and setting: as for `CC1(C)CC[C@]2(C(=O)O)CC[C@]3(C)C(=CC[C@@H]4[C@@]5(C)CC[C@H](O[C@@H]6OC[C@H](O)[C@H](O)[C@H]6O)C(C)(CO)[C@@H]5CC[C@]43C)[C@@H]2C1` (stereo partly drawn), the figure is 12.5 µg/mL (≈ 20.7 µM). Same read-out and setting: as for `CC1(C)CC[C@]2(C(=O)O)CC[C@]3(C)C(=CC[C@@H]4[C@@]5(C)CC[C@H](O[C@@H]6OC[C@H](O)[C@H](O)[C@H]6O)[C@@](C)(C=O)[C@@H]5CC[C@]43C)[C@@H]2C1`, the figure is 4.8 µg/mL (≈ 7.96 µM); as for `CC1(C)CC[C@]2(C(=O)O)[C@H](O)C[C@]3(C)C(=CC[C@@H]4[C@@]5(C)CC[C@H](O[C@@H]6OC[C@H](O)[C@H](O)[C@H]6O[C@@H]6O[C@H](CO)[C@@H](O)[C@H](O)[C@H]6O)C(C)(C)[C@@H]5CC[C@]43C)[C@@H]2C1`, 11.8 µg/mL (≈ 15.4 µM); as for `CC1(C)CC[C@]2(C(=O)O)CC[C@]3(C)C(=CC[C@@H]4[C@@]5(C)CC[C@H](O[C@@H]6OC[C@H](O)[C@H](O)[C@H]6O[C@@H]6O[C@H](CO)[C@@H](O)[C@H](O)[C@H]6O)[C@@](C)(CO)[C@@H]5CC[C@]43C)[C@@H]2C1`, 15.9 µg/mL (≈ 20.7 µM). Same read-out and setting: as for `CC1(C)CC[C@]2(C(=O)O)CC[C@]3(C)C(=CC[C@@H]4[C@@]5(C)CC[C@H](O[C@@H]6OC[C@H](O)[C@H](O)[C@H]6O[C@@H]6O[C@H](CO)[C@@H](O)[C@H](O)[C@H]6O)C(C)(C)[C@@H]5CC[C@]43C)[C@@H]2C1`, the figure is 10.8 µg/mL (≈ 14.4 µM). In turn, `CC1(C)CC[C@]2(C(=O)O)[C@H](O)C[C@]3(C)C(=CC[C@@H]4[C@@]5(C)CC[C@H](O[C@@H]6OC[C@H](O)[C@H](O)[C@H]6O)C(C)(C)[C@@H]5CC[C@]43C)[C@@H]2C1` showed an IC50 of 5.6 µg/mL (≈ 9.26 µM).

`CC1(C)CC[C@]2(C(=O)O)CC[C@]3(C)C(=CC[C@@H]4[C@@]5(C)CC[C@H](O[C@@H]6OC[C@H](O)[C@H](O)[C@H]6O)C(C)(C)[C@@H]5CC[C@]43C)[C@@H]2C1` showed an IC50 of 3.4 µg/mL (≈ 5.77 µM).

The subject of the next assay is HL-60. The experiment in a line: Cytotoxicity against human HL60 cells up to 20 ug/ml after 72 hrs by MTT assay.
Settings: not given
The format is functional, cell-based. Summed up: as §1
Background: Tetrazolium assays rely on reduction of a dye to a coloured formazan, in cell work by metabolically active cells.
For `C[C@@H]1O[C@@H](O[C@H]2[C@H](O)[C@@H](O)[C@H](OC[C@H]3O[C@@H](OC(=O)[C@]45CCC(C)(C)C[C@H]4C4=CC[C@@H]6[C@@]7(C)CC[C@H](O)[C@@](C)(CO)[C@@H]7CC[C@@]6(C)[C@]4(C)CC5)[C@H](O)[C@@H](O)[C@@H]3O)O[C@@H]2CO)[C@H](O)[C@H](O)[C@H]1O`, the Activity result is “Not toxic”. In the case of `C[C@@H]1O[C@@H](O[C@H]2[C@H](O)[C@@H](O)[C@H](OC[C@H]3O[C@@H](OC(=O)[C@]45CCC(C)(C)C[C@H]4C4=CC[C@@H]6[C@@]7(C)CC[C@H](O[C@@H]8OC[C@H](O)[C@H](O)[C@H]8O)[C@@](C)(CO)[C@@H]7CC[C@@]6(C)[C@]4(C)C[C@H]5O)[C@H](O)[C@@H](O)[C@@H]3O)O[C@@H]2CO)[C@H](O)[C@H](O)[C@H]1O`, the Activity result was “Not toxic”. As to `C[C@@H]1O[C@@H](O[C@H]2[C@H](O)[C@@H](O)[C@H](OC[C@H]3O[C@@H](OC(=O)[C@]45CCC(C)(C)C[C@H]4C4=CC[C@@H]6[C@@]7(C)CC[C@H](O[C@@H]8OC[C@H](O)[C@H](O)[C@H]8O[C@@H]8O[C@H](CO)[C@@H](O)[C@H](O)[C@H]8O)C(C)(C)[C@@H]7CC[C@@]6(C)[C@]4(C)CC5)[C@H](O)[C@@H](O)[C@@H]3O)O[C@@H]2CO)[C@H](O)[C@H](O)[C@H]1O`, the Activity entry is “Not toxic”. Consider `C[C@@H]1O[C@@H](O[C@H]2[C@H](O)[C@@H](O)[C@H](OC[C@H]3O[C@@H](OC(=O)[C@]45CCC(C)(C)C[C@H]4C4=CC[C@@H]6[C@@]7(C)CC[C@H](O[C@@H]8OC[C@H](O)[C@H](O)[C@H]8O[C@@H]8O[C@H](CO)[C@@H](O)[C@H](O)[C@H]8O)[C@@](C)(CO)[C@@H]7CC[C@@]6(C)[C@]4(C)CC5)[C@H](O)[C@@H](O)[C@@H]3O)O[C@@H]2CO)[C@H](O)[C@H](O)[C@H]1O`, for which the Activity result is “Not toxic”. As to `C[C@H]1[C@@H]2[C@H]3CC[C@@H]4[C@@]5(C)CC[C@H](O[C@@H]6OC[C@H](O)[C@H](O)[C@H]6O[C@@H]6O[C@H](CO)[C@@H](O)[C@H](O)[C@H]6O)C(C)(C)[C@@H]5CC[C@@]4(C)[C@]3(C)CC[C@@]23CC[C@]1(C)OC3=O`, the Activity result was “Not toxic”. The same measure, in the same setting: then `C[C@@H]1O[C@@H](O[C@H]2[C@H](O)[C@@H](O)[C@H](OC[C@H]3O[C@@H](OC(=O)[C@]45CCC(C)(C)C[C@H]4C4=CC[C@@H]6[C@@]7(C)CC[C@H](O[C@@H]8OC[C@H](O)[C@H](O)[C@H]8O)[C@@](C)(CO)[C@@H]7CC[C@@]6(C)[C@]4(C)CC5)[C@H](O)[C@@H](O)[C@@H]3O)O[C@@H]2CO)[C@H](O)[C@H](O)[C@H]1O`, with “Not toxic”; and `CC1(C)CC[C@]2(C(=O)O)[C@H](O)C[C@]3(C)C(=CC[C@@H]4[C@@]5(C)CC[C@H](O[C@@H]6OC[C@H](O)[C@H](O)[C@H]6O[C@@H]6O[C@H](CO)[C@@H](O)[C@H](O)[C@H]6O)[C@@](C)(CO)[C@@H]5CC[C@]43C)[C@@H]2C1`, with “Not toxic”; and `CC1(C)CC[C@]2(C(=O)O)[C@H](O)C[C@]3(C)C(=CC[C@@H]4[C@@]5(C)CC[C@H](O[C@@H]6OC[C@H](O)[C@H](O)[C@H]6O)[C@@](C)(C=O)[C@@H]5CC[C@]43C)[C@@H]2C1`, with “Not toxic”. As for `CC1(C)CC[C@@]23C(=O)O[C@]4([C@@H]2C1)[C@H]1O[C@H]1[C@@H]1[C@@]2(C)CC[C@H](O[C@@H]5OC[C@H](O)[C@H](O)[C@H]5O)[C@@](C)(CO)[C@@H]2CC[C@@]1(C)[C@]4(C)C[C@H]3O`, the Activity result was “Not toxic”.

With `CC1(C)CC[C@]2(C(=O)O[C@@H]3O[C@H](CO[C@@H]4O[C@H](CO)[C@@H](O)[C@H](O)[C@H]4O)[C@@H](O)[C@H](O)[C@H]3O)[C@H](O)C[C@]3(C)C(=CC[C@@H]4[C@@]5(C)CC[C@H](O[C@@H]6OC[C@H](O)[C@H](O)[C@H]6O)[C@@](C)(CO)[C@@H]5CC[C@]43C)[C@@H]2C1`, the Activity entry was “Not toxic”. For the compound `CC1(C)CC[C@]2(C(=O)O)[C@H](O)C[C@]3(C)C(=CC[C@@H]4[C@@]5(C)CC[C@H](O[C@@H]6OC[C@H](O)[C@H](O)[C@H]6O)[C@@](C)(CO)[C@@H]5CC[C@]43C)[C@@H]2C1`, the Activity result is “Not toxic”. Regarding `CC1(C)CC[C@]2(C(=O)O[C@@H]3O[C@H](CO)[C@@H](O)[C@H](O)[C@H]3O)[C@H](O)C[C@]3(C)C(=CC[C@@H]4[C@@]5(C)CC[C@H](O[C@@H]6OC[C@H](O)[C@H](O)[C@H]6O)[C@@](C)(CO)[C@@H]5CC[C@]43C)[C@@H]2C1`, the Activity entry was “Not toxic”. Still for that read-out and setting: as for `C[C@H]1[C@@H]2C3CC[C@@H]4[C@@]5(C)CC[C@H](O[C@@H]6OC[C@H](O)[C@H](O)[C@H]6O[C@@H]6O[C@H](CO)[C@@H](O)[C@H](O)[C@H]6O)C(C)(C)[C@@H]5CC[C@@]4(C)[C@]3(C)CC[C@@]2(C(=O)O)CC[C@@]1(C)O` (stereo partly drawn), the entry is “Not toxic”; as for `CC1(C)CC[C@@]23CC[C@]4(C)[C@@](OC2=O)([C@@H]3C1)[C@H]1O[C@H]1[C@@H]1[C@@]2(C)CC[C@H](O[C@@H]3OC[C@H](O)[C@H](O)[C@H]3O[C@@H]3O[C@H](CO)[C@@H](O)[C@H](O)[C@H]3O)[C@@](C)(CO)[C@@H]2CC[C@]14C`, “Not toxic”. As for `CC1(C)CC[C@@]2(C(=O)O)C(=C3C=C[C@@H]4[C@@]5(C)CC[C@H](O[C@@H]6OC[C@H](O)[C@H](O)[C@H]6O)[C@@](C)(CO)[C@@H]5CC[C@@]4(C)[C@]3(C)C[C@H]2O)C1`, the Activity result is “Not toxic”.

For the origin of these results see ChEMBL document CHEMBL1153025, “Triterpene glycosides from the underground parts of Caulophyllum thalictroides” (J Nat Prod, 2009).
